# Compounds with a hit are over-represented: about 3.5% of the library has one in this group of screens.
# TCR CD3 inh = human TCR-CD3 binding inhibition. actives 0.37% (n = 360,000). inhibition, % at 9.4 µM. TAMRA-labeled TCR probe fluorescence, biochemical; in the data active means inhibition above about 19%;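 further: recombinant mutant TCR 2C K166C tagged with TAMRA read by polarization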
# HTRA1 inh = blocks human HTRA1 serine peptidase; Q92743; recombinant HTRA1, FP-rhodamine activity-based probe, fluorescence polarization; inhibition, % at 5.96 µM; actives 0.5% (n = 340,000); in the data active means inhibition above about 36%
# PRMT1 inh = inhibitors of human PRMT1. Q99873. recombinant PRMT1, activity-based probe fluorescence polarization. inhibition, % at 2.79 µM. actives 1.3% (n = 370,000);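 active means inhibition above about 21% made by adding two undisclosed values, limit read from the data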
# Target sequence (Q99873 whole entry, looked up): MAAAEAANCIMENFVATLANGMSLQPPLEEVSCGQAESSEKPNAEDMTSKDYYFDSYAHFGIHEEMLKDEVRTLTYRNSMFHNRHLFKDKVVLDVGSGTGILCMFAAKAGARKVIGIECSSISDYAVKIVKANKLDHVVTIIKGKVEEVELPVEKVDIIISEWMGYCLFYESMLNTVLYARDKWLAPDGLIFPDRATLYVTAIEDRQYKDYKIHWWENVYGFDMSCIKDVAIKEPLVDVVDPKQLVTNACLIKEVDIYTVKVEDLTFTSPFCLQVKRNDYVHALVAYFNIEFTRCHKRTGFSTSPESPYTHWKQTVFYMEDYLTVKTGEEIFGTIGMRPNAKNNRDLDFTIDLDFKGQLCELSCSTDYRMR
# rCAG binder = molecules binding r(CAG) RNA repeats | r(CAG) RNA repeat, TO-PRO-1 dye displacement fluorescence | inhibition, % at 3 µM | actives 1.3% (n = 370,000) | AID 651821;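 active means inhibition above the plate cutoff, the mean of all test compounds on that plate plus 3 SD, cut at about 35% in these data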;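 further: higher means more dye released from RNA so lower well fluorescence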
# SIAE primary = inhibitors of human sialic acid acetylesterase SIAE | AID 1053197 | Q9HAT2 | inhibition, % at 9.66 µM | actives 0.69% (n = 370,000) | SIAE FP-Rh probe binding, fluorescence polarization;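 active means inhibition above a cutoff: mean of compounds within the control limits plus 3 SD of those, cut at about 17% in these data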
# mABHD4 FP = ABHD4 (mouse) inhibition, primary FP screen; Q8VD66; purified mABHD4, FP-Rh probe fluorescence polarization; inhibition, % at 8.92 µM; actives 0.54% (n = 370,000); AID 720543;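 active means inhibition exceeding the mean over every tested compound plus 3 SD, cut at about 30% in these data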
#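 Assay system: mABHD4 protein; medium: HEPES pH 7.0, NaCl, Pluronic buffer; dosing: 8.92 µM, single dose; schedule: 45 min + 60 min at 25 °C; signal: FP readout, ex 525 nm / em 598 nm; read-out: normalized percent inhibition of probe labeling; repeats: single replicate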
# SIAE inh conf = confirmation of human SIAE inhibitors; shares compounds with SIAE primary; SIAE FP-Rh activity-based probe, fluorescence polarization; inhibition, % at 9.66 µM; actives 13% (n = 2,300); AID 1117263;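 active means mean inhibition of the replicates above the hit cutoff set in the primary screen, cut at about 17% in these data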;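 further: inhibitors lower polarization as more probe stays unbound to SIAE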
# A number is an active result; n = inactive; x = not tested or not shown.
SMILES,TCR CD3 inh,HTRA1 inh,PRMT1 inh,rCAG binder,SIAE primary,mABHD4 FP,SIAE inh conf
CCCn1c(Nc2ccccc2C)nc2ccccc21,n,n,n,n,37.5,n,n
O=C(O)c1cccc(-n2sc3ccccc3c2=O)c1,n,n,93.0,n,18.4,n,n
C/C(=N\Nc1cc(-c2ccccc2)nc(-c2ccccc2)n1)c1ccc(O)c(C)c1,n,n,n,n,19,n,n
CCOc1ccc(OCCC(=O)OC(C)C(=O)Nc2ccc(C(C)=O)cc2)cc1 (stereo not drawn),n,n,n,n,n,n,x
CC(=O)c1cccc(NC(=S)NCCCCc2ccccc2)c1,n,n,n,n,42,n,47
O=C(Cn1ccc(NC(=O)OCc2ccccc2)nc1=O)NCC1CCCO1 (stereo not drawn),n,n,n,n,18,n,n
O=C(CN1NS(=O)(=O)c2ccccc2C1=O)Nc1ccccc1OC(F)F,n,n,n,n,19,n,n
Cc1ccc(CNC(=O)c2ccc(S(=O)(=O)N3CCCCCC3)cc2)cc1,n,n,n,n,n,n,x
Cc1sc2nc(CN3CCOCC3)nc(N3CCOCC3)c2c1C,n,n,n,n,21,n,n
C[C@H]1/C=C/CC(=O)N[C@@H](c2ccccc2)[C@@H](C)/C=C/CC(=O)N[C@H]1c1ccccc1,x,x,n,n,n,n,x
CC1CCC2(CC1)CCC2NCc1ccc(Br)cc1 (stereo not drawn),x,x,n,x,n,n,x
CC(=O)Nc1ccc(O)cc1[N+](=O)[O-],n,n,n,n,20.3,n,n
C#CCONC(=O)c1cc(OCC(F)(F)F)ccc1OCC(F)(F)F,n,n,n,n,17.9,n,n
CC(CCc1ccccc1)NC(=O)COC(=O)c1ccc([N+](=O)[O-])cc1 (stereo not drawn),n,n,n,n,n,n,x
O=C(NC(Cc1ccccc1)C(=O)O)/C(=C/c1cccc([N+](=O)[O-])c1)NC(=O)c1ccco1 (stereo not drawn),n,n,n,n,n,n,x
Cc1ccccc1-c1nn(-c2ccc(F)cc2F)cc1CNCCCN(C)C,n,n,n,n,17.5,n,n
CC1C/C=C/C=C/C=C/C=C/C(O[C@@H]2O[C@H](C)[C@@H](O)[C@H](N)[C@@H]2O)CC2OC(O)(CC(O)CC3OC3/C=C/C(=O)O1)CC(O)C2C(=O)O (stereo partly drawn),n,x,n,n,n,n,x
COc1ccc(Nc2ccc(S(=O)(=O)N3CCCCC3)cc2[N+](=O)[O-])cc1Cl,n,n,n,n,24.7,n,n
Cc1cccc2cc3c(N)c(C#N)sc3nc12,n,n,n,n,n,n,x
CCOc1ccc(NC(=O)Nc2ccc3c(c2)N(C)C(=O)CS3)cc1,n,n,n,n,18,n,n
CC(C)(N[C@@H](Cc1c[nH]c2ccccc12)C(=O)NCCCc1ccccc1)C(=O)NCc1ccccc1,x,x,n,x,n,n,x
COc1ccc(N=C2SC(C(=O)O)CC(=O)N2C)cc1 (stereo not drawn),n,n,n,n,25,n,n
Nc1ccc2nc(-c3ccc(-c4nc5ccc(N)cc5[nH]4)cc3)[nH]c2c1,n,x,n,n,17,n,26
O=C(COC(=O)c1ccc(NS(=O)(=O)c2cccs2)cc1)NCc1ccco1,x,n,x,x,x,x,x
CCOCN(C(=O)Cn1cnc2ccccc21)c1c(C)cccc1CC,n,n,n,n,18,n,n
SMILES,TCR CD3 inh,HTRA1 inh,PRMT1 inh,rCAG binder,SIAE primary,mABHD4 FP,SIAE inh conf
O=c1c2ccccc2oc2cc(Br)ccc12,n,n,n,n,20,n,n
CC(=O)Nc1ccc(NC(=O)CSc2nnc(-c3n[nH]c4c3CCC4)n2N)cc1,x,x,n,n,n,n,x
CC1=CCC(C(=O)O)C(C(=O)NC2CCCCC2)C1 (stereo not drawn),n,n,n,n,22,n,n
COc1ccccc1N1CCN(CCCCOc2cccc3ccccc23)CC1,n,n,n,n,50.0,n,n
O=Nc1c(O)[nH]c2ccc(Cl)c(Cl)c12,n,n,n,n,63,n,42
CCOC(=O)c1sc(NC(=O)Nc2cccc(Cl)c2)cc1C,n,n,n,n,18.0,n,n
CCCOc1ccc(-c2cc(C(C)=O)c3n(c2=O)CCC3)cc1,x,x,n,n,n,n,x
CN(Cc1ccccc1Br)C(=O)CN1C(=O)NC2(CCCCCC2)C1=O,n,n,n,n,19,n,n
CC(C)Cc1nnc(NC(=O)CCC(=O)NCc2ccccc2Cl)s1,n,n,n,n,18,n,n
CCOC(=O)c1c(NC(=O)/C=C/C(=O)O)sc(C)c1-c1ccc(F)cc1,n,n,n,n,n,n,x
Cc1cccc(C(=O)Nc2c(-c3ccc(C(F)(F)F)cc3)nc3ncccn23)c1,x,x,n,n,n,n,x
CSCCC(=O)N1C(C)CCCC1C(=O)O (stereo not drawn),n,n,n,n,n,n,x
COC(=O)[C@]12C[C@H](CC(=O)N3CCN(C(=O)c4ccco4)CC3)C(=O)N(CCc3ccc(OC)c(OC)c3)C1=C[C@H](C(C)C)O[C@@H]2C1CC1,x,x,n,n,n,n,x
CC1=C2NC(N)=[N+](Cc3ccc4c(c3)OCO4)CC2n2c(=O)n(-c3ccccc3)c(=O)n2C1 (stereo not drawn),x,x,n,n,n,n,x
CC(C)(C)C(=O)N1CCN(c2nc3ccc(Cl)cc3s2)CC1,n,n,n,n,18,n,n
CC(OC(=O)c1ccc(Cl)nc1)C(=O)N1CCc2ccccc21 (stereo not drawn),n,n,n,n,19,n,n
COc1ccc(N2C(=O)C(=O)/C(=C(/O)c3ccc(C)cc3)C2c2cccnc2)cc1 (stereo not drawn),n,n,n,n,21,n,n
COc1ccc(C(=O)N(c2ccc(C)cc2)C2C=CS(=O)(=O)C2)cc1OC (stereo not drawn),n,n,n,n,20,n,n
O=C(NCCc1c[nH]c2ccccc12)OCc1cn(Cc2cccc(F)c2F)nn1,x,x,n,n,n,n,x
CCCc1nc2ccccc2c(C(=O)OCC(=O)NC2CC2)c1CC,n,n,n,n,25,n,n
C=CCNC(=O)c1onc(CSc2ccc(F)cc2)c1C(=O)O,n,n,n,n,n,n,x
COc1ccccc1CCC(=O)OCC(=O)N1c2ccccc2NC(=O)C1(C)C,n,n,n,n,21,n,n
Cc1nc(SCC(=O)N(C)c2ccccc2)[nH]c(=O)c1C,x,x,n,x,n,n,x
O=C(Nc1ccc(Nc2ccccc2)cc1)c1cc([N+](=O)[O-])ccc1Cl,n,n,n,n,24,n,n
CN(C)c1ccc(CNc2ccc3c(c2)ncn3C(C)(C)C)cc1,n,n,n,n,18.5,n,n
O=C(O)c1ccccc1NN=Cc1ccccc1,n,n,n,n,18,n,n
COC(=O)c1ccccc1S(=O)(=O)NC(=O)[C@H]1O[C@@H](n2ccc(=O)[nH]c2=O)[C@H](O)[C@@H]1O,n,x,n,n,73.9,n,73.3

# Assay outcomes deposited in PubChem by The Scripps Research Institute Molecular Screening Center.
